Measurements taken from ChEMBL document CHEMBL1140342, “Antitumor activity of C-methyl-beta-D-ribofuranosyladenine nucleoside ribonucleotide reductase inhibitors” (J Med Chem, 2005).

How the values were obtained:
Type in all cases: functional, cell-based
K562 [1] = assay: In vitro inhibitory activity against human myelogenous leukemia K562 cell line
How it was run: (§1)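 Cells kept in 10% FBS medium, RPMI 1640 for K562/K562IU and MEM alpha for HT-29/MCF-7; adherent lines trypsinized to single-cell suspension. Log-phase cells seeded at about 50 000 cells/mL, acclimatized 24 h, then exposed to compound dilutions (up to 100 μM) in triplicate for 48 h at 37 °C, 5% CO2. MTS/PMS tetrazolium reduction 3 h, A490; IC50 = concentration giving 50% growth inhibition.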

HT-29 = assay: In vitro inhibitory activity against human colon carcinoma HT-29 cell line; how it was run: as §1
K562 [2] = assay: In vitro inhibitory activity against human leukemia K562IU cell line; how it was run: as §1
MCF7 = assay: In vitro inhibitory activity against human breast carcinoma MCF-7 cell line; how it was run: as §1

| Structure (SMILES) | IC50 (K562 [1]) [µM] | IC50 (HT-29) [µM] | IC50 (K562 [2]) [µM] | IC50 (MCF7) [µM] |
| --- | --- | --- | --- | --- |
| CNc1ncnc2c1ncn2C1O[C@H](CO)[C@@](C)(O)C1O (single isomer, unassigned) | 43.9 | 74.3 | 93.8 | 68.1 |
| C[C@]1(O)C(O)C(n2cnc3c(NC4CC4)ncnc32)O[C@@H]1CO (single isomer, unassigned) | 73 | > 100 | > 100 | > 100 |
| OC[C@H]1O[C@@H](n2cnc3c(NC4CC4)ncnc32)C(O)[C@@H]1O (single isomer, unassigned) | > 100 | > 100 | > 100 | 93.4 |
| C[C@@]1(O)[C@H](O)[C@@H](CO)O[C@H]1n1cnc2c(N)ncnc21 | 16 | > 100 | > 100 | > 100 |
| C[C@]1(O)C(n2cnc3c(NC4CC4)ncnc32)O[C@H](CO)[C@H]1O (stereo partly drawn) | > 100 | > 100 | > 100 | > 100 |
| CNc1ncnc2c1ncn2[C@@H]1O[C@H](CO)[C@@H](O)C1O (single isomer, unassigned) | > 100 | > 100 | > 100 | > 100 |
| Nc1nc(Cl)nc2c1ncn2[C@@H]1O[C@H](CO)[C@@H](O)C1O (single isomer, unassigned) | 15.4 | 85.6 | 19.5 | 72.6 |
| C[C@@]1(n2cnc3c(N)ncnc32)O[C@H](CO)[C@@H](O)C1O (single isomer, unassigned) | 53 | > 100 | > 100 | > 100 |
| CNc1ncnc2c1ncn2C1O[C@H](CO)[C@@H](O)[C@@]1(C)O (stereo partly drawn) | > 100 | > 100 | > 100 | > 100 |
| C[C@]1(O)C(O)C(n2cnc3c(N)nc(Cl)nc32)O[C@@H]1CO (single isomer, unassigned) | > 100 | > 100 | > 100 | > 100 |
| C[C@]1(O)C(n2cnc3c(N)nc(Cl)nc32)O[C@H](CO)[C@H]1O (stereo partly drawn) | > 100 | > 100 | > 100 | > 100 |
| C[C@]1(O)C(O)[C@H](n2cnc3c(N)ncnc32)O[C@@H]1CO (single isomer, unassigned) | 18.2 | 23.2 | 38.3 | 17.5 |
